One experiment deals with WISH normal cell line. Kind of experiment: Cytotoxic effect against normal cell line. The format is cell-based. The conditions noted are these: read-out: IC50 WISH.
The next experiment has as its system MDA breast cancer cells. Kind of experiment: In vitro antitumor MTT assay, MDA. Format: cell-based, human. The conditions noted are these: Homo sapiens, 24 h, read-out: IC50 MDA. The gist of the method: (§1)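 ATCC cell lines grown in RPMI-1640 with 10% FBS, penicillin/streptomycin, at 37 °C and 5% CO2. Seeded at 1.0×10^4 cells/well for 48 h, then treated 24 h with a range of test compound concentrations. MTT (5 mg/mL solution) added for 4 h; formazan dissolved in DMSO and read at 570 nm. IC50 from percent viability; mean ± S.D. of three separate experiments.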
On the technique in general: Formazan colour is commonly taken as a measure of viable cells.

The test system of a further experiment is A549 lung cancer cells. Kind of experiment: In vitro antitumor MTT assay, A549. The format is cell-based, human. The conditions noted are these: Homo sapiens, A549, 24 h, read-out: IC50 A549. A digest of the protocol: as §1
Experiment [1] concerns Caco-2 colon cancer cells. Kind of experiment: In vitro antitumor MTT assay, Caco-2. The format is cell-based, human. The conditions noted are these: Homo sapiens, Caco-2, 24 h, read-out: IC50 Caco-2. A digest of the protocol:
as §1

A further experiment addresses VEGFR-2 kinase (Homo sapiens, UniProt P35968). Kind of experiment: biochemical. The conditions noted are these: VEGFR-2, IC50, VEGFR-2 Kinase Assay Kit (BPS-Bioscience), luminescence.

VEGFR-2 kinase, sequence (P35968 20-1356): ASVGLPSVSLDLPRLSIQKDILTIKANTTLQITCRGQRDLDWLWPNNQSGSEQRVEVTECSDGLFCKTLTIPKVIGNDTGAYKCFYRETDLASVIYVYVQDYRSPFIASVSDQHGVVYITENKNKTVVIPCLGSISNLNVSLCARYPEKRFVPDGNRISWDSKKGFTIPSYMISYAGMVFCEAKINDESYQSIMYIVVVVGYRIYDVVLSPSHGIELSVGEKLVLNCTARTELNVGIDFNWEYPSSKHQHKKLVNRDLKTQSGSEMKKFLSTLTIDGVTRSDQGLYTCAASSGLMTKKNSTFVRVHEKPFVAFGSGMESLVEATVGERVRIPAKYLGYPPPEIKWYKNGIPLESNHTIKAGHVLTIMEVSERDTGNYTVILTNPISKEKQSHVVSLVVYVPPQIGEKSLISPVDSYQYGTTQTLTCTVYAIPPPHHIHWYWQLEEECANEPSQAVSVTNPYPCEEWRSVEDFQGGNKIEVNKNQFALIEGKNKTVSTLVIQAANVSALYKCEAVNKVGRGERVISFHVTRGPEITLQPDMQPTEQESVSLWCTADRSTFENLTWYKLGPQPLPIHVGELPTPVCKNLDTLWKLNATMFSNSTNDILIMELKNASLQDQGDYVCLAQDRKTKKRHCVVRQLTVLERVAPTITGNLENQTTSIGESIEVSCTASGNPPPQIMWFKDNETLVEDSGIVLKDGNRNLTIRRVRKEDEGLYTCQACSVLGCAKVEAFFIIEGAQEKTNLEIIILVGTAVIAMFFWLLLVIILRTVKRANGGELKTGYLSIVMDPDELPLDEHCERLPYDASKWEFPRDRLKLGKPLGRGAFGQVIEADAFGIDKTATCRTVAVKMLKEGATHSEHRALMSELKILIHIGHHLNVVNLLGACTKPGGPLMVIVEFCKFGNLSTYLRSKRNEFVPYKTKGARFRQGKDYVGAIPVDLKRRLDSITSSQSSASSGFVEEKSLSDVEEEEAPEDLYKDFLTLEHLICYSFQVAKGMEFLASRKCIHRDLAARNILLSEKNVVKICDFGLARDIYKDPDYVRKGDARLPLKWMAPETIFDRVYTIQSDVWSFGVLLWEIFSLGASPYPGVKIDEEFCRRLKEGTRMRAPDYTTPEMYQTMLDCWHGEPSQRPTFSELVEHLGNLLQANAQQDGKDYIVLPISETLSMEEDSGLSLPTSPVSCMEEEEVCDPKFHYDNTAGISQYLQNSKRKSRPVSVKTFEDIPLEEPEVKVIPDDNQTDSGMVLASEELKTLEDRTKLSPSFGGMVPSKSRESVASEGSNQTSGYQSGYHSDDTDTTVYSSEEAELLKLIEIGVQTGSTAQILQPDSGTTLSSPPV

Take `O=C(CN1CCN(c2nc3ccccc3nc2Cl)CC1)Nc1ccccc1` [Compound 10a, 2-(4-(3-chloroquinoxalin-2-yl)piperazin-1-yl)-N-phenylacetamide]: the IC50 came to 30.5 µM in the experiment on WISH normal cell line, 14.4 µM in the experiment with MDA breast cancer cells, 9.03 µM in the experiment with A549 lung cancer cells and 14.2 µM in experiment [1].
For `COc1ccc(NC(=O)CN2CCN(c3nc4ccccc4nc3Cl)CC2)cc1` [Compound 10b, 2-(4-(3-chloroquinoxalin-2-yl)piperazin-1-yl)-N-(4-methoxyphenyl)acetamide], in that order: 45.7 µM, 11.6 µM, 6.48 µM and 14.6 µM.
In the case of `O=C(CN1CCN(c2nc3ccccc3nc2Cl)CC1)Nc1ccc(Cl)cc1` [Compound 10c, N-(4-chlorophenyl)-2-(4-(3-chloroquinoxalin-2-yl)piperazin-1-yl)acetamide], the IC50 with WISH normal cell line was 48 µM; in the experiment with MDA breast cancer cells, 11.3 µM; in the experiment with A549 lung cancer cells, 9.57 µM; in experiment [1], 9.42 µM.
Take `O=C(CN1CCN(c2nc3ccccc3nc2Cl)CC1)Nc1ccc(F)cc1` [Compound 10d, 2-(4-(3-chloroquinoxalin-2-yl)piperazin-1-yl)-N-(4-fluorophenyl)acetamide]: the IC50 in the experiment with WISH normal cell line was 82.2 µM; in the experiment on MDA breast cancer cells, 16.6 µM; in the experiment with A549 lung cancer cells it was 10.9 µM; in experiment [1], 32.8 µM.
In the case of `CC(=O)c1ccc(NC(=O)CN2CCN(c3nc4ccccc4nc3Cl)CC2)cc1` [Compound 10f, N-(4-acetylphenyl)-2-(4-(3-chloroquinoxalin-2-yl)piperazin-1-yl)acetamide], the IC50 was 65.5 µM in the experiment on WISH normal cell line, 16.1 µM in the experiment on MDA breast cancer cells, 10.3 µM in the experiment with A549 lung cancer cells and 28.4 µM in experiment [1].
With `O=C(CN1CCN(c2nc3ccccc3nc2Cl)CC1)Nc1ccc([N+](=O)[O-])cc1` [Compound 10g, 2-(4-(3-chloroquinoxalin-2-yl)piperazin-1-yl)-N-(4-nitrophenyl)acetamide], the IC50 in the experiment with WISH normal cell line was determined as 85 µM; with MDA breast cancer cells it was 10.5 µM; in the experiment with A549 lung cancer cells it was 8.36 µM; at VEGFR-2 kinase it was 0.332 ± 0.028 µM; in experiment [1], 15.9 µM.
With `O=C(CN1CCN(c2nc3ccccc3[nH]c2=O)CC1)Nc1ccc(Cl)cc1` [Compound 13c, N-(4-chlorophenyl)-2-(4-(3-oxo-3,4-dihydroquinoxalin-2-yl)piperazin-1-yl)acetamide], the IC50 in the experiment with WISH normal cell line came out at 42.1 µM; with MDA breast cancer cells, 12.1 µM; in the experiment with A549 lung cancer cells, 12.8 µM; in experiment [1], 9.05 µM.
For the compound `Cc1ccc(NC(=O)CN2CCN(c3nc4ccccc4[nH]c3=O)CC2)cc1` [Compound 13e, 2-(4-(3-oxo-3,4-dihydroquinoxalin-2-yl)piperazin-1-yl)-N-(p-tolyl)acetamide], the IC50 in the experiment on WISH normal cell line was determined as 39.6 µM; in the experiment on MDA breast cancer cells, 18.5 µM; in the experiment on A549 lung cancer cells, 12.6 µM; in experiment [1], 14.3 µM.
For `O=C(CN1CCN(c2nc3ccccc3[nH]c2=O)CC1)Nc1ccc([N+](=O)[O-])cc1` [Compound 13g, N-(4-nitrophenyl)-2-(4-(3-oxo-3,4-dihydroquinoxalin-2-yl)piperazin-1-yl)acetamide], in that order: 38.6 µM, 24.6 µM, 10.5 µM and 19.4 µM.
Consider `O=C(CN1CCN(c2nc3ccccc3[nH]c2=O)CC1)NCc1ccccc1` [Compound 14, N-benzyl-2-(4-(3-oxo-3,4-dihydroquinoxalin-2-yl)piperazin-1-yl)acetamide], for which the IC50 with WISH normal cell line is 35.7 µM; in the experiment with MDA breast cancer cells it was 20 µM; with A549 lung cancer cells, 14.7 µM; in experiment [1] it was 16.6 µM.
For `CNC(=O)c1cc(Oc2ccc(NC(=O)Nc3ccc(Cl)c(C(F)(F)F)c3)cc2)ccn1` [Sorafenib, reference compound], the IC50 with MDA breast cancer cells stood at 10.8 µM; with A549 lung cancer cells it was 14.1 µM; in experiment [1], 9.25 µM.

Broadly, the IC50 is the midpoint of a concentration-inhibition curve.

Source of the values: paper PMC8904266 (Drug Design, Development and Therapy, 2022).
